According to ChEMBL document CHEMBL2380270, “Radiosynthesis and first evaluation in mice of [(18)F]NS14490 for molecular imaging of α7 nicotinic acetylcholine receptors” (Bioorg Med Chem, 2013):

Key:
[1] = Cyclohexane-PBS distribution coefficient, log D of the compound at pH 7.2 after 30 mins by shake-flask method; type: physicochemical; conditions: pH 7.2, 0.5 h
[2] = n-Octanol-PBS distribution coefficient, log D of the compound at pH 7.2 after 30 mins by shake-flask method; type: physicochemical
[3] = Stability of the compound in Tris-HCl buffer assessed as compound remaining at pH 6.7 measured up to 2 hrs by radio-TLC analysis; type: physicochemical; conditions: read-out: Stability
Summary of the method: (§1)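 Tracer formulated in isotonic saline, then diluted 1:20 into 50 mM Tris–HCl (pH 6.7) or PBS (pH 7.2). Stirred at 40 °C for up to 2 h, sampled at 5, 10, 30, 60, 90 and 120 min, and analysed by radio-TLC for intact tracer.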

[4] = Stability of the compound in PBS buffer assessed as compound remaining at pH 7.2 measured up to 2 hrs by radio-TLC analysis; type: physicochemical; conditions: read-out: Stability; summary of the method: as §1
[5] = Stability of the compound in Tris-HCl buffer assessed as compound remaining at pH 6.7 measured at 5 mins by radio-TLC analysis; type: physicochemical; conditions: read-out: Stability; summary of the method: as §1
[6] = Stability of the compound in PBS buffer assessed as compound remaining at pH 7.2 measured at 5 mins by radio-TLC analysis; type: physicochemical; conditions: read-out: Stability; summary of the method: as §1
[7] = Ratio of drug level in brain to plasma in CD1 mouse at 200 to 300 kBq, iv measured at 15 mins; type: ADME, organism-based; conditions: read-out: BPR
Summary of the method: (§2)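 Female CD-1 mice injected intravenously with 200–300 kBq tracer. Animals killed at 5, 15, 30 and 60 min (n = 3; n = 7 at 60 min). Brain and plasma activity gamma-counted as % ID/g wet weight, and the brain-to-plasma ratio taken from these values.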

[8] = Ratio of drug level in brain to plasma in CD1 mouse at 200 to 300 kBq, iv measured at 60 mins; type: ADME, organism-based; conditions: read-out: BPR; summary of the method: as §2
[9] = Ratio of drug level in brain to plasma in CD1 mouse at 200 to 300 kBq, iv measured at 30 mins; type: ADME, organism-based; conditions: read-out: BPR; summary of the method: as §2
[10] = Ratio of drug level in brain to plasma in CD1 mouse at 200 to 300 kBq, iv measured at 5 mins; type: ADME, organism-based; conditions: read-out: BPR; summary of the method: as §2
[11] = biological target: T1, Neuronal acetylcholine receptor subunit alpha-7 (Homo sapiens, UniProt P36544); assay: Binding affinity to alpha7 nAChR (unknown origin)
Summary of the method: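 Radioligand competition on homogenates of SH-SY5Y cells transfected with human α7 nAChR. [³H]methyllycaconitine at about 0.3 nM working concentration, test ligand in serial dilution 10 pM–10 µM. Buffer 50 mM Tris–HCl pH 7.4 with 120 mM NaCl, 5 mM KCl, 2.5 mM MgCl₂, 1 mM CaCl₂. Nonspecific binding defined with 300 µM (−)-nicotine tartrate. Incubated 240 min at room temperature, then filtered on PEI-soaked GF/B and counted by scintillation. Run in triplicate; IC50 by non-linear regression, Ki by Cheng–Prusoff.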

Brain [12] = assay: Biodistribution in CD1 mouse brain measured at 60 mins by autoradiographic analysis; type: ADME, organism-based; conditions: in vivo, 1 h
Homo sapiens [13] = organism: Homo sapiens; assay: Selectivity ratio of Ki for human alpha4beta2 nAChR to Ki for human alpha7 nAChR
Homo sapiens [14] = organism: Homo sapiens; assay: Selectivity ratio of Ki for human alpha3beta4 nAChR to Ki for human alpha7 nAChR
[15] = biological target: Neuronal acetylcholine receptor; alpha4/beta2 (Homo sapiens, UniProt P17787+P43681); assay: Displacement of (+/-)[3H]-epibatidine from human alpha4beta2 nAChR transfected in HEK293 cells after 90 mins by liquid scintillation counting analysis; type: cell-based
Summary of the method: (§3)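 Homogenates of HEK293 cells transfected with human α4β2 or α3β4 nAChR, with about 0.5 nM (±)-[3H]epibatidine and compound 10 pM–10 µM. Buffer: 50 mM Tris–HCl pH 7.4 with NaCl, KCl, MgCl2 and CaCl2. Incubated 90 min at room temperature; nonspecific binding defined with 300 µM (−)-nicotine tartrate. Filtered onto PEI-soaked GF/B, scintillation counted, triplicates; IC50 by nonlinear regression, Ki by Cheng–Prusoff.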

[16] = biological target: Neuronal acetylcholine receptor; alpha3/beta4 (Homo sapiens, UniProt P30926+P32297); assay: Displacement of (+/-)[3H]-epibatidine from human alpha3beta4 nAChR transfected in HEK293 cells after 90 mins by liquid scintillation counting analysis; type: cell-based; summary of the method: as §3
[17] = biological target: T1, Neuronal acetylcholine receptor subunit alpha-7; assay: Displacement of [3H]-methyllycaconitine from human alpha7 nAChR transfected in human SH-SY5Y cells after 240 mins by liquid scintillation counting analysis; type: cell-based
Summary of the method: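 Homogenates of SH-SY5Y cells transfected with human α7 nAChR, with about 0.3 nM [3H]methyllycaconitine and compound 10 pM–10 µM in Tris–HCl pH 7.4 saline buffer. Incubated 240 min at room temperature; nonspecific binding defined with 300 µM (−)-nicotine tartrate. Filtered onto PEI-soaked GF/B, washed with ice-cold Tris, scintillation counted, triplicates; Ki via Cheng–Prusoff.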

[18] = biological target: Neuronal acetylcholine receptor subunit alpha-7 (Rattus norvegicus, UniProt Q05941); assay: Displacement of [3H]A-585539 from rat brain alpha7 nAChR by scintillation counting analysis
Femur = assay: Biodistribution in CD1 mouse femur at 200 to 300 kBq, iv measured at 60 mins by gamma counting analysis in presence of NS6740; type: ADME, organism-based; conditions: in vivo, 1 h
Summary of the method: (§4)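 Blocking study in female CD-1 mice, n = 7 per blocker, with a matching control group. SSR180711 or NS6740 given at 10 mg kg⁻¹ ip in 0.9% saline 10 min before iv radiotracer (200–300 kBq). Organs taken at 60 min p.i., weighed and gamma-counted; uptake as % ID per g wet weight. Compared with control by two-tailed independent Student's t test.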

Muscle tissue = assay: Biodistribution in CD1 mouse muscle at 200 to 300 kBq, iv measured at 60 mins by gamma counting analysis in presence of NS6740; type: ADME, organism-based; conditions: in vivo, 1 h
Summary of the method: (§5)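 Blocking design in female CD-1 mice, n = 7 per group. The blocker was given at 10 mg kg^-1 i.p. in 0.9% saline 10 min before i.v. 200–300 kBq [18F]radiotracer. Mice were killed at 60 min p.i. and organs weighed and gamma-counted as % ID per g wet weight. Blocked groups were compared with controls by two-tailed independent Student's t test.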

Zone of skin = assay: Biodistribution in CD1 mouse skin at 200 to 300 kBq, iv measured at 60 mins by gamma counting analysis in presence of NS6740; type: ADME, organism-based; conditions: in vivo, 1 h; summary of the method: as §5
Mus musculus [19] = assay: Biodistribution in CD1 mouse adrenal at 200 to 300 kBq, iv measured at 60 mins by gamma counting analysis in presence of NS6740; type: ADME, organism-based, Adrenal gland; conditions: in vivo, 1 h; summary of the method: as §4
Pancreas = assay: Biodistribution in CD1 mouse pancreas at 200 to 300 kBq, iv measured at 60 mins by gamma counting analysis in presence of NS6740; type: ADME, organism-based; conditions: in vivo, 1 h; summary of the method: as §5
Mus musculus [20] = assay: Biodistribution in CD1 mouse thymus at 200 to 300 kBq, iv measured at 60 mins by gamma counting analysis in presence of NS6740; type: ADME, organism-based; conditions: in vivo, 1 h
Summary of the method: (§6)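 Female CD-1 mice given 200–300 kBq tracer intravenously. Animals anaesthetised for blood and urine sampling, then killed by cervical dislocation at 5, 15, 30 or 60 min (n = 3 per time; n = 7 at 60 min). Organs removed and weighed, activity gamma-counted, expressed as % injected dose per g wet weight. Blocking arm: 10 mg/kg i.p. in 0.9% saline, 10 min before tracer; two-tailed unpaired t test versus control.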

Spleen = assay: Biodistribution in CD1 mouse spleen at 200 to 300 kBq, iv measured at 60 mins by gamma counting analysis in presence of NS6740; type: ADME, organism-based; conditions: in vivo, 1 h; summary of the method: as §5
Urinary bladder = assay: Biodistribution in CD1 mouse bladder at 200 to 300 kBq, iv measured at 60 mins by gamma counting analysis in presence of NS6740; type: ADME, organism-based; conditions: in vivo, 1 h; summary of the method: as §4
[21] = Biodistribution in CD1 mouse urine at 200 to 300 kBq, iv measured at 60 mins by gamma counting analysis in presence of NS6740; type: ADME, organism-based; conditions: in vivo, 1 h; summary of the method: as §6
Kidney = assay: Biodistribution in CD1 mouse kidney at 200 to 300 kBq, iv measured at 60 mins by gamma counting analysis in presence of NS6740; type: ADME, organism-based; conditions: in vivo, 1 h; summary of the method: as §4
Liver = assay: Biodistribution in CD1 mouse liver at 200 to 300 kBq, iv measured at 60 mins by gamma counting analysis in presence of NS6740; type: ADME, organism-based; conditions: in vivo, 1 h; summary of the method: as §5
Mus musculus [22] = assay: Biodistribution in CD1 mouse large intestine at 200 to 300 kBq, iv measured at 60 mins by gamma counting analysis in presence of NS6740; type: ADME, organism-based; conditions: in vivo, 1 h; summary of the method: as §4
Stomach = assay: Biodistribution in CD1 mouse stomach at 200 to 300 kBq, iv measured at 60 mins by gamma counting analysis in presence of NS6740; type: ADME, organism-based; conditions: in vivo, 1 h; summary of the method: as §5
Mus musculus [23] = assay: Biodistribution in CD1 mouse small intestine at 200 to 300 kBq, iv measured at 60 mins by gamma counting analysis in presence of NS6740; type: ADME, organism-based; conditions: in vivo, 1 h; summary of the method: as §5
Lung = assay: Biodistribution in CD1 mouse lung at 200 to 300 kBq, iv measured at 60 mins by gamma counting analysis in presence of NS6740; type: ADME, organism-based; conditions: in vivo, 1 h; summary of the method: as §5
Brain [24] = assay: Biodistribution in CD1 mouse brain at 200 to 300 kBq, iv measured at 60 mins by gamma counting analysis in presence of NS6740; type: ADME, organism-based; conditions: in vivo, 1 h; summary of the method: as §4
Heart = assay: Biodistribution in CD1 mouse heart at 200 to 300 kBq, iv measured at 60 mins by gamma counting analysis in presence of NS6740; type: ADME, organism-based; conditions: in vivo, 1 h; summary of the method: as §4
Blood = assay: Biodistribution in CD1 mouse blood at 200 to 300 kBq, iv measured at 60 mins by gamma counting analysis in presence of NS6740; type: ADME, organism-based; conditions: in vivo, 1 h; summary of the method: as §4

T1 sequence (P36544 whole entry): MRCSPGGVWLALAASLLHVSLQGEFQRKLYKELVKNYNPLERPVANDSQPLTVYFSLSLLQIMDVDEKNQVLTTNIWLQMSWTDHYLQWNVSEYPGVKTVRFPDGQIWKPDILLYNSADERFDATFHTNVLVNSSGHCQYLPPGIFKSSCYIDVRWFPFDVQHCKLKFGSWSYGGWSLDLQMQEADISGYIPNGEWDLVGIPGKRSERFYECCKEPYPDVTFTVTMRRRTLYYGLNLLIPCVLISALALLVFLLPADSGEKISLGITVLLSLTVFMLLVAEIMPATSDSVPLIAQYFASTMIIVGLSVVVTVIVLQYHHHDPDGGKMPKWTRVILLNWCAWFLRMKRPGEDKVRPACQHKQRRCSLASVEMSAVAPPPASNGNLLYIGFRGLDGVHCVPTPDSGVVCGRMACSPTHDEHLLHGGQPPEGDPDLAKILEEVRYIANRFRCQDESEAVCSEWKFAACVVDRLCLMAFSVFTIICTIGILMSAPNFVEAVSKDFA
Neuronal acetylcholine receptor; alpha4/beta2, sequence (P17787 whole entry): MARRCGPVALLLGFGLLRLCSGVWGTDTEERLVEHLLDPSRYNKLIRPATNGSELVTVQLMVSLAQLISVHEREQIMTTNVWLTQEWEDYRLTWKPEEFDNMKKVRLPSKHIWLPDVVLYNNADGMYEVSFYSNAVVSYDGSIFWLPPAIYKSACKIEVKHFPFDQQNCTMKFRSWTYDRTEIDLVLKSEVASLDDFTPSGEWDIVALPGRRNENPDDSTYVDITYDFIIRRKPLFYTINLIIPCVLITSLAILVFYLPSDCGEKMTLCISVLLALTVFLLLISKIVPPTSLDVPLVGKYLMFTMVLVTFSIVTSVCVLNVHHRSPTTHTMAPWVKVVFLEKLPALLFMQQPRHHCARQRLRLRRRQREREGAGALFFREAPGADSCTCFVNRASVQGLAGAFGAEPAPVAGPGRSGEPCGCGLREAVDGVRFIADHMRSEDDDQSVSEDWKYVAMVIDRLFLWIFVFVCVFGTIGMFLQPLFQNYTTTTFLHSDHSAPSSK
Neuronal acetylcholine receptor; alpha4/beta2, sequence (P43681 whole entry): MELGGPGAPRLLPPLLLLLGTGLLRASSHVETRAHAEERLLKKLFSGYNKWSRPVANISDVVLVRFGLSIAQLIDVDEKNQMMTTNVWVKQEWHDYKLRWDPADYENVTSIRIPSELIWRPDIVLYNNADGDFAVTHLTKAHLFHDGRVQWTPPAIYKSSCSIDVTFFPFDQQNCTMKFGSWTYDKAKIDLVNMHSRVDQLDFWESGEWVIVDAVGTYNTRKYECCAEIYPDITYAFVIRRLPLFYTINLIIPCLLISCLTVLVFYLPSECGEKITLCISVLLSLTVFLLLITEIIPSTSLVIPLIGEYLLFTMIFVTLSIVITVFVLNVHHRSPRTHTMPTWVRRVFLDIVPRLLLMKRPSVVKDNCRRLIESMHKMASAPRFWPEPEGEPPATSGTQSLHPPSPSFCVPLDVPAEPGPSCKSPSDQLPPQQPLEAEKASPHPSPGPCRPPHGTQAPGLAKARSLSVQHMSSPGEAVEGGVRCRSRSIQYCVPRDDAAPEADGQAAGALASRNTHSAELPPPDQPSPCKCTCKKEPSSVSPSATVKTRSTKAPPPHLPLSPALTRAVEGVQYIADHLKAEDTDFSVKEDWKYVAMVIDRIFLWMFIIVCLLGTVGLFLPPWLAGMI
Neuronal acetylcholine receptor; alpha3/beta4, sequence (P30926 whole entry): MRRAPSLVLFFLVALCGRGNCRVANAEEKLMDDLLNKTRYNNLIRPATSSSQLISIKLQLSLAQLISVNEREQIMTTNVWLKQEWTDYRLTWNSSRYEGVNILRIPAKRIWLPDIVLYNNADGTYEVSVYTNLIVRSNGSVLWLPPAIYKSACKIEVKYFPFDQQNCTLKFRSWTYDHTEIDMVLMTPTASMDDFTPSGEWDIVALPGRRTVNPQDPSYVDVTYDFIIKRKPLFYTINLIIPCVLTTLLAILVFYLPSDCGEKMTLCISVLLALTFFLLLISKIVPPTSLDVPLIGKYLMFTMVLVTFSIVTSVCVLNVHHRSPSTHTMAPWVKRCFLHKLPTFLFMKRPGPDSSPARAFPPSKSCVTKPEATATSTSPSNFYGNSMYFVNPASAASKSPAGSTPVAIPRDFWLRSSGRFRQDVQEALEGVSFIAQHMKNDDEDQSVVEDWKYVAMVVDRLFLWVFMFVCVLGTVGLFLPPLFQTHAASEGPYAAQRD
Neuronal acetylcholine receptor; alpha3/beta4, sequence (P32297 whole entry): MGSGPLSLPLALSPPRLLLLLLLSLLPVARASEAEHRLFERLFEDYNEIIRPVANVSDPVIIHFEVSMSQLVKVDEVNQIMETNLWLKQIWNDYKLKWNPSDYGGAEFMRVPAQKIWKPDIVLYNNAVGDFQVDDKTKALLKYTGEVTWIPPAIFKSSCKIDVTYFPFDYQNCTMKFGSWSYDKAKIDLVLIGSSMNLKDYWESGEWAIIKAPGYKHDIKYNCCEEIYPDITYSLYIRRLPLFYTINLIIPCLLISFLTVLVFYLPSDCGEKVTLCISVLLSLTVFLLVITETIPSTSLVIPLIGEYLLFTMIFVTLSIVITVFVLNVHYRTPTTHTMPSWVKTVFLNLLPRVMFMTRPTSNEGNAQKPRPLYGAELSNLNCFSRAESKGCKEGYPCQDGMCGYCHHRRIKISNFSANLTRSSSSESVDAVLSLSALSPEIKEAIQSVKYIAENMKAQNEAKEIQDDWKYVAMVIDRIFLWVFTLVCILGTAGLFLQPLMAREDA
Neuronal acetylcholine receptor subunit alpha-7 (Rattus norvegicus, UniProt Q05941), sequence (Q05941 whole entry): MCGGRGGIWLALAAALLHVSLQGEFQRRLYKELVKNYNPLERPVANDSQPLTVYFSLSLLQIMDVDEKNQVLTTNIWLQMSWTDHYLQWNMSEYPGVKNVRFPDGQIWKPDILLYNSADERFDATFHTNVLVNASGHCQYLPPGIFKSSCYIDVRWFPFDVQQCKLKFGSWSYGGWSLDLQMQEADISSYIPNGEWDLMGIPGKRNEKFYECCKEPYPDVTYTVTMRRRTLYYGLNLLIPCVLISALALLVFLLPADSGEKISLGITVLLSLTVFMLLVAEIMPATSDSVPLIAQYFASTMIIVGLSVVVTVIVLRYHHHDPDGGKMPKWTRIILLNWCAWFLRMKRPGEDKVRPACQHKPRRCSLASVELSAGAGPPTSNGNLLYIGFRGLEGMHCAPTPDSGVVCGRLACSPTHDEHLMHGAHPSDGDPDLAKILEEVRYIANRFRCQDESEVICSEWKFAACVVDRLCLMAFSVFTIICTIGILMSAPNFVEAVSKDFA

[18F]CCn1ccc2ccc(-c3nnc(N4CCN5CCC4CC5)o3)cc21
logD [1]: -2.05
logD at 0.5 h [2]: 1.11
remaining at 2 h [3]: ≥ 97%
remaining at 2 h [4]: ≥ 97%
remaining at 5 min [5]: 98%
remaining at 5 min [6]: 98%
Kp at 0.25 h [7]: 0.18
Kp at 1 h [8]: 0.26
Kp at 0.5 h [9]: 0.19
Kp at 5 min [10]: 0.11

Fc1ccc(-c2nnc(N3CCN4CCC3CC4)o2)cc1
Ki [11]: 11.6 nM

[18F]c1ccc(-c2nnc(N3CCN4CCC3CC4)o2)cc1
Drug uptake (Brain [12]): 1.73 % ID/g

FCCn1ccc2ccc(-c3nnc(N4CCN5CCC4CC5)o3)cc21
Ratio Ki (Homo sapiens [13]): > 400
Ratio Ki (Homo sapiens [14]): 40.8
Ki [15]: > 1000 nM
Ki [16]: 102 nM
Ki [17]: 2.5 nM

O=C(c1ccc(-c2cccc(C(F)(F)F)c2)o1)N1CCN2CCC1CC2
Ki [18]: 1.1 nM
Drug uptake (Femur): 1.49 % ID/g
Drug uptake (Muscle tissue): 1.05 % ID/g
Drug uptake (Zone of skin): 1.7 % ID/g
Drug uptake (Mus musculus [19]): 2.51 % ID/g
Drug uptake (Pancreas): 3.04 % ID/g
Drug uptake (Mus musculus [20]): 2.25 % ID/g
Drug uptake (Spleen): 6.57 % ID/g
Drug uptake (Urinary bladder): 1.45 % ID/g
Drug uptake [21]: 218 % ID/g
Drug uptake (Kidney): 11.7 % ID/g
Drug uptake (Liver): 6.67 % ID/g
Drug uptake (Mus musculus [22]): 5.11 % ID/g
Drug uptake (Stomach): 9.71 % ID/g
Drug uptake (Mus musculus [23]): 15.3 % ID/g
Drug uptake (Lung): 4.56 % ID/g
Drug uptake (Brain [24]): 0.14 % ID/g
Drug uptake (Heart): 1.77 % ID/g
Drug uptake (Blood): 0.75 % ID/g
